In article PMC7127848 (Drug Design, Development and Therapy, 2020):
Converted amounts (≈) assume the structure as drawn. “And” between values parts separate entries of the source, which are not always exact repeats. Equal entries are not always repeated. “Also recorded” adds a separate entry of the source.

How the values were obtained:
[1] = test system: MtMetAPs (MtMetAP1a and MtMetAP1c); conditions: both MtMetAPs over human MetAPs; cited from earlier work
[2] = Microsome metabolic stability and predicted hepatic clearance; assay type: in vitro ADME; conditions: Sprague-Dawley (SD), rat, liver microsomes, pH 7.4
Procedure, shortened: (§1)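 Liver microsomes (0.5 mg/mL) incubated with 3 µM test compound in 50 mM phosphate buffer, pH 7.4. After 3 min pre-incubation at 37°C, 5 mM NADPH started the reaction. Samples at 0, 5, 15, 30, 45 and 60 min, quenched in acetonitrile with internal standard, then LC-MS/MS. NADPH-free controls sampled at 0 and 60 min.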

[3] = Blood-plasma partition; assay type: in vitro ADME; conditions: SD rat blood, 1 μM, 37°C, 1 hr, mean ± SEM
Procedure, shortened: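 Test compound spiked into fresh whole SD rat blood at 1 μM final and held 1 hr at 37°C. Plasma separated by centrifugation (15 min, 4°C, 1750 rcf). Blood and plasma assayed by LC-MS/MS. B/P taken as mean peak-area ratio in blood over plasma. Its SEM was propagated as the square root of summed squared SEM/mean terms, multiplied by B/P.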

[4] = in vivo pharmacokinetic studies; cited from earlier work
[5] = Human hepatic clearance by single species scaling using liver blood flow; conditions: single species (SD rat) scaling of in vivo clearance and liver blood flow
[6] = Thermodynamic solubility, shake-flask method; assay type: physicochemical; conditions: room temperature
Procedure, shortened: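 Shake-flask method: excess test compound shaken in solvent at room temperature for 72 h after saturation. Centrifuged (18,879 rcf, 10 min) and filtered through 0.22 μm. Dissolved compound quantified by HPLC-UV, in triplicate.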

[7] = test system: Mycobacterium tuberculosis; conditions: cited from earlier work
[8] = Pharmacokinetics and bioavailability in SD rats; assay type: in vivo; conditions: Sprague-Dawley, rat, plasma
Procedure, shortened: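 Male SD rats (300–350 g), cannulated under anesthesia the day before, n = 3 per group. Single dose of 2 mg/kg IV bolus, 20 mg/kg PO (fasted ≥12 h) or 10 mg/kg SC. Co-solvent formulation diluted 5-fold with saline (IV, SC) or water (PO). Blood taken 0.08–48 h, plasma by LC-MS/MS. Non-compartmental analysis; F from dose-normalised extravascular versus IV AUC.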

[9] = target: T1, CYP2C8 (Homo sapiens, UniProt P10632); test: CYP reaction phenotyping with rhCYP; assay type: in vitro ADME; conditions: rhCYP2C8
T1 sequence (P10632 1-490): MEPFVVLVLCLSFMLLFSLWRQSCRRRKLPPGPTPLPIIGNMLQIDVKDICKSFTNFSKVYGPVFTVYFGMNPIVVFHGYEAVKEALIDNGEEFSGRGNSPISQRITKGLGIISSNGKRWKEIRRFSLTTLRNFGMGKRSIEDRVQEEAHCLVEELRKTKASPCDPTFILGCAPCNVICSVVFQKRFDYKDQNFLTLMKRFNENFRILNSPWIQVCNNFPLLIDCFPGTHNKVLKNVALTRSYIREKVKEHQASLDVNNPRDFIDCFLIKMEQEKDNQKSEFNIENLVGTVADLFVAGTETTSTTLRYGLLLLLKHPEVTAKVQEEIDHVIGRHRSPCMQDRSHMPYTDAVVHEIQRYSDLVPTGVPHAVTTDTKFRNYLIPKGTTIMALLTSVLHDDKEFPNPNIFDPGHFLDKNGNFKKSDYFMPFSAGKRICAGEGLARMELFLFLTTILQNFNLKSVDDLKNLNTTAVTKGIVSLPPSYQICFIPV
Procedure, shortened: (§2)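 Recombinant human CYP (200 pmol) with 1 µM test compound in 100 mM K2HPO4/10 mM MgCl2, pH 7.4, pre-incubated. Reaction started with 1 mM NADPH. DMSO kept ≤0.1% v/v and acetonitrile ≤1% v/v. Samples at 0, 5, 15, 30 and 60 min, stopped with acetonitrile containing internal standard, then centrifuged. Negative controls lacked NADPH, used insect control cells, or both.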

[10] = Microsome metabolic stability and predicted hepatic clearance; assay type: in vitro ADME; conditions: human, liver microsomes, pH 7.4
Procedure, shortened: as §1

[11] = target: CYP2D6 (Homo sapiens, UniProt P10635); test: CYP reaction phenotyping with rhCYP; assay type: in vitro ADME
Procedure, shortened: as §2

[12] = Stability in plasma; assay type: in vitro ADME; conditions: rhesus, monkey
Procedure, shortened: (§3)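 Test compound at 1 μM incubated at 37°C for up to 4 h in plasma. Sources: CD-1 mouse, SD rat (fresh, from male rats), monkey or human. Aliquots at set times quenched with acetonitrile containing clioquinol as internal standard. Centrifuged at 18,879 rcf for 5 min, and supernatant assayed by LC-MS/MS for compound remaining.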

[13] = Plasma protein binding, centrifugal ultrafiltration; assay type: in vitro ADME; conditions: Sprague-Dawley, rat, Fraction bound to plasma protein, mean ± SD
[14] = Stability in plasma; assay type: in vitro ADME; conditions: SD, rat
Procedure, shortened: as §3

[15] = target: T2, CYP1A2 (Homo sapiens, UniProt P05177); test: CYP reaction phenotyping with rhCYP; assay type: in vitro ADME
T2 sequence (P05177 1-516): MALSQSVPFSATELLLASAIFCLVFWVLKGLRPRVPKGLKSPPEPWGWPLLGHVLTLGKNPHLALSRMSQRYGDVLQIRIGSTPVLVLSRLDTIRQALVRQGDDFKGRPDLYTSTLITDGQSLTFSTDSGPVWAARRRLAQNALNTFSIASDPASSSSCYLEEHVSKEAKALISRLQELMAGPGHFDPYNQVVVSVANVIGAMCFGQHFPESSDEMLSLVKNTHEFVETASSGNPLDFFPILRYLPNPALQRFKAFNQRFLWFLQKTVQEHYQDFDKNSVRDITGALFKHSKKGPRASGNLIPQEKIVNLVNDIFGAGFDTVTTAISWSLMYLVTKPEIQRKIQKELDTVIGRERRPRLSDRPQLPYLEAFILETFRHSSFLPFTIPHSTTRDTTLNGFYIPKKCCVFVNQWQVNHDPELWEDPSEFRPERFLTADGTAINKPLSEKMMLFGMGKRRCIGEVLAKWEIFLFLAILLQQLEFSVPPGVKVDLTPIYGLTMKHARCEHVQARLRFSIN
Procedure, shortened: as §2

[16] = Stability in plasma; assay type: in vitro ADME; conditions: human
Procedure, shortened: as §3

[17] = Microsome metabolic stability and predicted hepatic clearance; assay type: in vitro ADME; conditions: cynomolgus monkey, liver microsomes, pH 7.4
Procedure, shortened: as §1

[18] = Solution state pH stability in USP buffers; assay type: physicochemical; conditions: aqueous media pH 1-10, 37°C, up to 48 hrs
Procedure, shortened: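 Test compound added from DMSO to USP buffers with 0.2% v/v Tween 80: 0.2 M HCl (pH 1–2), 0.2 M acetate (pH 3–5), 0.2 M phosphate (pH 6–8), carbonate (pH 9–10). Held in a 37°C water bath. Aliquots at set times assayed by HPLC-UV for compound remaining. Degradation rate constant derived per buffer.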

[19] = cited from earlier work
[20] = Microsome metabolic stability and predicted hepatic clearance; assay type: in vitro ADME; conditions: CD-1, mouse, liver microsomes, pH 7.4
Procedure, shortened: as §1

[21] = Stability in plasma; assay type: in vitro ADME; conditions: CD-1, mouse
Procedure, shortened: as §3

[22] = cited from earlier work; remark: listed apart in the source

CYP2D6, sequence (P10635 whole entry): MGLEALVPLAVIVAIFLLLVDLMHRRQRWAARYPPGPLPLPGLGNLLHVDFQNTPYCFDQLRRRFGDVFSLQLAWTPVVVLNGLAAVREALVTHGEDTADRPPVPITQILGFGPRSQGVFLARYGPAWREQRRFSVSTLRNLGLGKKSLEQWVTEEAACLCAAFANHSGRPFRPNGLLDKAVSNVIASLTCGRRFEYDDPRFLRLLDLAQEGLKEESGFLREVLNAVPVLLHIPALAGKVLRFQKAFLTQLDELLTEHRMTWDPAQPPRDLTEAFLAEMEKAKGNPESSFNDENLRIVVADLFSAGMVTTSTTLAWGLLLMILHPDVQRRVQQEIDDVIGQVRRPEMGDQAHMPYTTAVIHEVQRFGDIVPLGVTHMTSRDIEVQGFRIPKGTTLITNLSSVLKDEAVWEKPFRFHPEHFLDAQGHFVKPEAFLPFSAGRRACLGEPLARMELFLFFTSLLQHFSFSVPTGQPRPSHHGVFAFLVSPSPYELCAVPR

Oc1c(Br)cc(Cl)c2cccnc12 [CLBQ14, 7-bromo-5-chloroquinolin-8-ol]
Selectivity for MtMetAPs over human MetAPs [1]: great selectivity
remaining at 1 h, 3 µM [2]: 26.8 ± 2.37%
Blood-plasma (B/P) ratio [3]: 0.83 and 0.83 ± 0.03
Administered dose excreted unchanged in urine [4]: 0.01%
Human hepatic clearance (ClH, human) predicted [5]: 11.5 mL/min/kg
Solubility ([6]; water (pH 7)): 70 µg/mL (≈ 271 µM)
solubility at 72 h ([6]; water, pH 7, Solubility): < 70 µg/mL
Potency against aged non-growing Mtb [7]: increased potency
Potency against replicating Mtb ([7]; replicating Mtb): great potency
Tmax ([8]; po, 20 mg/kg): 30 min
Tmax ([8]; sc, 10 mg/kg): ~55 min
Contribution to metabolism of CLBQ14 [9]: may also be a contributor
remaining at 1 h, 3 µM [10]: 35.5 ± 0.33%
Contribution to metabolism of CLBQ14 ([11]; rhCYP2D6): primary contributors
CLBQ14 turnover ([11]; rhCYP2D6, 1 µM, 37°C, 60 mins): greater than 50%
recovery at 4 h, 1 μM [12]: 105 ± 4.25%
fraction unbound at 1 h, 5 μg/mL ([13]; 5 μg/mL): 0.09
fraction unbound at 1 h, 50 μg/mL ([13]; 50 μg/mL): 0.017
recovery at 4 h, 1 μM [14]: 101 ± 13%
Contribution to metabolism of CLBQ14 ([15]; rhCYP1A2): metabolized primarily; also recorded: primary contributors
CLBQ14 turnover ([15]; rhCYP1A2, 1 µM, 37°C, 60 mins): greater than 50%
recovery at 4 h, 1 μM [16]: 103.7 ± 0.99%
remaining at 1 h, 3 µM [17]: 17.5 ± 0.86%
Stability in aqueous media [18]: relatively stable
calculated log P ([19]; 25°C / room temperature): 3.92 ± 0.39
calculated pKa ([19]; 25°C): 2.23 ± 0.30
remaining at 1 h, 3 µM [20]: 3.7 ± 1.36%
recovery at 4 h, 1 μM [21]: 97.6 ± 2.27%

CCOCCOCCO [Transcutol HP]
NOAEL ([22]; 5% solution administered orally to rats for 90 days): 1%
LD50 ([22]; acute administration): > 5000 mg/kg
